From ChEMBL document CHEMBL1145118, “Metabolites of febrifugine and its synthetic analogue by mouse liver S9 and their antimalarial activity against Plasmodium malaria parasite” (J Med Chem, 2003)
Each block holds one compound with its values, some of them ahead of it.

What was measured:
Plasmodium berghei [1] = experiment: (§1) In vivo effective dose for antimalarial activity by intraperitoneal dose; type: functional; conditions: ip
Method in brief: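 P. berghei-infected mice, five per group. Test agents were prepared at various concentrations in distilled water or olive oil and given intraperitoneally once daily on days 0–3. Parasitemia was measured on day 4, the day after the last dose, and effective doses were derived by a previously reported protocol.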

Plasmodium berghei [2] = experiment: as §1; type: functional; conditions: ip; remark: listed apart in the source
Method in brief: (§2)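 Mice infected with P. berghei were dosed intraperitoneally or orally, in groups of five, once daily on days 0–3. Compounds were given at various concentrations in distilled water or olive oil. Parasitemia was measured on day 4, the day after the last dose. ED50 and ED90 were derived by a previously reported protocol.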

[3] = Selectivity ratio between cytotoxicity to antimalarial activity was determined; type: functional
FM3A = experiment: Cytotoxicity against FM3A mouse mammary cells; type: functional, cell-based
Plasmodium falciparum = experiment: In vitro antimalarial activity against Plasmodium falciparum FCR3; type: functional, organism-based
Plasmodium berghei [4] = experiment: In vivo antimalarial activity at >100mg/kg intraperitoneal dose; type: functional
Plasmodium berghei [5] = experiment: In vivo effective dose for antimalarial activity by peroral dose; type: functional; conditions: po; method in brief: as §2

Compound: CC1(C)[C@@H](n2cnc3ccccc3c2=O)C(=O)C[C@@H]2[C@@H](O)CCCN21
ED50 (Plasmodium berghei [1]): 2.5 mg/kg
ED90 (Plasmodium berghei [2]): 6.6 mg/kg
Ratio [3]: 238

Compound: O=C(C[C@@H]1NCCC[C@H]1O)Cn1cnc2ccccc2c1=O (single isomer, unassigned) [FEBRIFUGINE]
ED50 (Plasmodium berghei [1]): 0.3 mg/kg
ED90 (Plasmodium berghei [2]): 1.5 mg/kg
Ratio [3]: 243

EC50 (Plasmodium falciparum): 6600 nM
Compound: O=C(C[C@H]1NCCC[C@@H]1O)Cn1c(=O)[nH]c2ccccc2c1=O
EC50 (FM3A): > 85000 nM
Ratio [3]: >13

Compound: O=c1c2ccccc2ncn1CC1(O)C[C@@H]2NCCC[C@@H]2O1 (stereo not given in full) [ISOFEBRIFUGINE]
ED50 (Plasmodium berghei [1]): 79 mg/kg
Inhibition (Plasmodium berghei [4]): 70%
Ratio [3]: 53

Compound: C[C@@H]1CC[C@H]2[C@@H](C)C(=O)O[C@@H]3O[C@@]4(C)CC[C@@H]1[C@]32OO4 [ARTEMISININ]
ED50 (Plasmodium berghei [1]): 2 mg/kg
ED50 (Plasmodium berghei [5]): 3 mg/kg
ED90 (Plasmodium berghei [5]): 8 mg/kg
ED90 (Plasmodium berghei [2]): 3.3 mg/kg
Ratio [3]: 1000

Compound: O=c1c2ccccc2ncn1CC1(O)C[C@@H]2NCC[C@H](O)[C@@H]2O1 (stereo not given in full)
EC50 (FM3A): 250 nM
EC50 (Plasmodium falciparum): 150 nM
Ratio [3]: 167

Compound: CCN(CC)CCCC(C)Nc1ccnc2cc(Cl)ccc12 (stereo not given) [CHLOROQUINE]
ED50 (Plasmodium berghei [1]): 5.4 mg/kg
ED50 (Plasmodium berghei [5]): 32 mg/kg
ED90 (Plasmodium berghei [5]): 89 mg/kg
ED90 (Plasmodium berghei [2]): 13 mg/kg

EC50 (Plasmodium falciparum): 2.2 nM
Compound: O=C(C[C@H]1NCCC[C@@H]1O)Cn1cnc2ccc(O)cc2c1=O
EC50 (FM3A): 270 nM
ED50 (Plasmodium berghei [1]): 0.6 mg/kg
ED50 (Plasmodium berghei [5]): 15 mg/kg
ED90 (Plasmodium berghei [5]): 27 mg/kg
ED90 (Plasmodium berghei [2]): 5.2 mg/kg
Ratio [3]: 123

Compound: O=c1c2cc(O)ccc2ncn1CC1(O)C[C@@H]2NCCC[C@@H]2O1 (stereo not given in full)
EC50 (FM3A): 29000 nM
EC50 (Plasmodium falciparum): 0.27 nM
ED50 (Plasmodium berghei [1]): 6 mg/kg
ED90 (Plasmodium berghei [2]): 37 mg/kg
Ratio [3]: 10741

EC50 (Plasmodium falciparum): 22 nM
Compound: O=C(C[C@H]1NCC[C@H](O)[C@@H]1O)Cn1cnc2ccccc2c1=O
EC50 (FM3A): 36000 nM
ED50 (Plasmodium berghei [1]): 2.4 mg/kg
ED50 (Plasmodium berghei [5]): 8 mg/kg
ED90 (Plasmodium berghei [5]): 23 mg/kg
ED90 (Plasmodium berghei [2]): 8.3 mg/kg
Ratio [3]: 1636

EC50 (Plasmodium falciparum): > 52000 nM
Compound: O=C(C[C@H]1NC(=O)CC[C@@H]1O)Cn1cnc2ccccc2c1=O
EC50 (FM3A): > 52000 nM
